In ChEMBL document CHEMBL2321797 (J Med Chem, 2013):
Active and inactive are the calls of the source. The calls are words filed in the database; no cut-off is given here.

Key:
[1] = (§1) Inhibition of HIV1 Envelope glycoprotein-mediated cell-cell fusion expressed in human HL2/3 cells coincubated with human TZM-b1 cells after 6 to 8 hrs by luciferase assay; format: cell-based; details: Human immunodeficiency virus 1, TZM-b1
[2] = system: Human immunodeficiency virus 1; assay: Antiviral activity against Human immunodeficiency virus 1 assessed as inhibition of viral replication; format: functional, organism-based
Outline: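 NL4-3 mutant panel (D36G T20-sensitive; five T20-resistant NHR variants) infecting MT-2 cells with peptides at graded concentrations. p24 measured by ELISA on day 4. Run in triplicate as mean ± SD; IC50 and fold change vs D36G.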

TZM-b1 = assay: as §1; format: cell-based; details: Human immunodeficiency virus 1

## Cc1ccc(C)n1-c1ccc(OCC(=O)O)c(C(=O)O)c1
[1]
  IC50: > 100 µM

## Cc1ccc(C)n1-c1ccc(O)c(C(=O)O)c1
[2]
  EC50: 0.69 µM

## Cc1cc(C(=O)O)c(C)n1-c1ccc(C(=O)O)c(O)c1
TZM-b1
  inhibition: inactive

## Cc1ccc(C)n1-c1ccc(C(=O)O)c(OCC(=O)O)c1
[1]
  IC50: > 100 µM

## Cc1cc(C(=O)O)c(C)n1-c1ccc(O)c(C(=O)O)c1
TZM-b1
  inhibition: inactive
